This is a sample that favours compounds with a hit; in the whole collection about 4.6% have one here.
GPR7 antagonist = blocks human GPR7 receptor signaling; hit rate 1.1% among 290,000; inhibition, % at 4.4 µM; GPR7-expressing cells, fluorescence antagonist assay; P48145; in the data active = inhibition above about 16%, passing the limit was not always enough;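 note: cells stimulated with the agonist NPW; 0% = agonist with vehicle and 100% = vehicle without agonist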
Target sequence (P48145 whole entry, looked up): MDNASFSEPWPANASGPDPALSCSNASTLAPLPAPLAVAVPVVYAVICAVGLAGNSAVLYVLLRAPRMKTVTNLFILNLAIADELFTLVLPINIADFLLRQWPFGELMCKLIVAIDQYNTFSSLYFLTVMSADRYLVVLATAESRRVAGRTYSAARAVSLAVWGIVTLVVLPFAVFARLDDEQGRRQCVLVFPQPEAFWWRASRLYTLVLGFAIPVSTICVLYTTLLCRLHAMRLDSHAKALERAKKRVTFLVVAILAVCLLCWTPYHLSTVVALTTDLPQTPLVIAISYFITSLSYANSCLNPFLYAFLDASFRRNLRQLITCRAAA
TAAR1 agonist = human TAAR1 agonism; hit rate 0.99% among 360,000; AID 624467; activation, % at 3 µM; CHO RD-HGA16 TAAR1, Fluo-8 calcium fluorescence; vehicle wells 0%, saturating PEA agonist 100%;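 active = activation above the mean activation of all test compounds in the run plus 3 SD, cut at about 38% in these data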
Target sequence (Q96RJ0 whole entry, looked up): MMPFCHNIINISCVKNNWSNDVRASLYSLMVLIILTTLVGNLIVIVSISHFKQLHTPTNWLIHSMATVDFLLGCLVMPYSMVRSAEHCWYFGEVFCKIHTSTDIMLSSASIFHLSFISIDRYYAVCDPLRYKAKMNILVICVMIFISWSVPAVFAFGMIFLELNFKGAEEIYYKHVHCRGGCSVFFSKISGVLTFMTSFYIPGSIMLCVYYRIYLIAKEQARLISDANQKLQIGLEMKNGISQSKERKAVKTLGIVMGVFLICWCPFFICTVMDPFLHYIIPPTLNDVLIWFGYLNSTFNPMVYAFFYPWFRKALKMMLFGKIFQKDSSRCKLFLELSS
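Assay system – CHO-derived RD-HGA16 cells with stable Gα16 and human TAAR1 · Compound dosing – one-point dosing at 3 µM (nominal) · Incubation – 17-24 h seeding, 75 min 37 °C dye, 30 min RT · Measured by – kinetic Fluo-8 calcium fluorescence · Control set – DMSO vehicle as 0%, PEA at EC100 as 100% · Repeats – single well for each compound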
OX1R antag-1 = human HCRTR1 antagonism | CHO/OX1R cells, Fluo-8 calcium fluorescence, orexin A | inhibition, % at 5 µM | hit rate 0.43% among 330,000 | AID 434989;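 active = inhibition above its plate's threshold, mean inhibition of all tested compounds on the plate plus 3 SD, cut at about 37% in these data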;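 note: 0% = orexin A challenge wells and 100% = SB-334867-A antagonist wells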
TAAR1 antagonist = human TAAR1 antagonism; Q96RJ0; CHO RD-HGA16 TAAR1, Fluo-8 calcium fluorescence, antagonist; inhibition, % at 3 µM; hit rate 1.5% among 360,000; AID 624466;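 active = inhibition above a per-plate cutoff, the mean inhibition of test compounds on that plate plus 3 SD, cut at about 49% in these data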;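 note: 0% = DMSO plus EC80 beta-PEA response and 100% = DMSO alone without agonist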
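Material: RD-HGA16 CHO cells with stable hTAAR1 and Gα16; Dosing: single nominal final test compound concentration of 3 µM; Schedule: seeding 17-24 h prior, 75-min 37 °C, 30-min RT dye loading; Detection: kinetic Fluo-8 calcium fluorescence measurement; Measure: % inhibition from peak post-agonist over basal fluorescence ratio; Benchmarks: vehicle and agonist controls.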
CHO parental Ca = signal in parental CHO cells, OX1R antagonist counter-screen. parental CHO-K1, ATP-induced calcium, Fluo-8 fluorescence. inhibition, % at 5.6 µM. hit rate 0.63% among 330,000;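 active = inhibition above that plate's mean sample inhibition plus 3 SD, cut at about 26% in these data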;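 note: 0% = ATP-challenged DMSO wells and 100% = DMSO wells without ATP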
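Assay system: parental CHO cells; Read-out basis: percent inhibition of ATP-evoked calcium rise, normalized to controls; Benchmarks: ATP and no-ATP DMSO wells; Compound dosing: single nominal dose of 5.6 µM per compound; Signal: Fluo-8 calcium dye fluorescence; Also added: ATP as calcium-mobilizing challenge; Repeats: singlicate.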
OX1R antag-2 = OX1R (human) antagonism; hit rate 1.8% among 330,000; O43613; inhibition, % at 6.6 µM; OX1R-expressing cells, FRET antagonist read-out; in the data active = inhibition mostly above about 38%, no sharp cut-off; inactive = mostly below about 40%;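 note: 0% = agonist challenge alone and 100% = reference antagonist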
Numbers without * were called inactive; x = no result shown; ! = not confirmed by another sample.

SMILES | GPR7 antagonist | TAAR1 agonist | OX1R antag-1 | TAAR1 antagonist | CHO parental Ca | OX1R antag-2
COc1cc(NC(=O)C(=O)NCCN2CCNCC2)c(OC)cc1Cl | -23 | 7 | -31 | 5 | -10 | 18
O=C(NC1CCCC1)c1ccc([N+](=O)[O-])s1 | -5 | 4 | -33 | -20 | 4 | 61*
CCn1ncc(CN2CCCC(C(=O)Nc3cccc(-c4cc5ccccc5[nH]4)c3)C2)c1C (stereo not drawn) | 17 | 41* | -11 | 21 | -9 | 7
CCOC(=O)c1csc(NC(=O)CSc2nnnn2-c2ccc(OCC)cc2)n1 | -6 | 40* | x | 2 | x | x
N#Cc1ccccc1Sc1ccccc1N | -15 | x | -11 | x | -5 | 19
COC(=O)C1=C(C)N=C2SC(C#N)=C(N)N2C1c1ccc(OCc2ccccc2)cc1 (stereo not drawn) | -7 | 12 | -2 | 18 | -12 | 24
Cc1snc(SCC(=O)N/N=C(\N)COc2cccc(C(F)(F)F)c2)c1C#N | -3 | 1 | -26 | 5 | -19 | 22
CC(C)C(NS(=O)(=O)c1cccc2nsnc12)C(=O)NC1CCCCC1C (stereo not drawn) | -1 | x | -7 | x | -12 | 46*
COc1cccc(NC(=S)/C(=C(\[O-])c2cc(C)n(-c3ccccc3F)c2C)[n+]2ccc(N(C)C)cc2)c1 | -5 | 3 | -20 | 1 | -17 | 14
O=C1NC[C@H](c2ccccc2)OC(=O)[C@H](Cc2ccc(F)cc2)CC/C=C/C[C@H]1CC(=O)N(CCO)Cc1ccccc1 | x | 41* | 5 | 62* | -17 | 39
Cc1c(C(=O)NNC(=O)c2ccccc2O)oc2ccc(Br)cc12 | x | 4 | -3 | -4 | 64* | 8
CC(C)(C)OC(=O)N[C@@H](Cc1ccccc1)c1nnc(S(=O)(=O)Cc2ccccc2)o1 | 17 | 10 | 30 | 21 | 32* | 20
COc1ccc(-c2cc(C(F)(F)F)c(C#N)c(SCC(=O)Nc3nc(C)co3)n2)cc1 | -7 | x | -3 | x | -5 | 7
CC(C)(C)c1ccc(OCC(O)CSc2ncn[nH]2)cc1 (stereo not drawn) | -8 | 15 | 7 | -4 | -10 | 4
CCOc1ccc(N(C)S(=O)(=O)c2cc(-c3cc(C)no3)ccc2CC)cc1 | 6 | 2 | 43* | 58* | 64* | 17
COc1ccc(CC2=C(O)c3ccccc3C(=O)C2=O)cc1 | -4 | 0 | -1 | -10 | -4 | 34
O=C(CN1C(=O)S/C(=C\c2ccc(F)cc2)C1=O)Nc1cccc(S(=O)(=O)NCc2ccco2)c1 | 3 | 3 | 20 | 10 | 18 | 51
COC(=O)c1sc(NC(=O)c2cc(-c3ccccc3)nc3ccccc23)c(C#N)c1C | -1 | 11 | 14 | 35 | -8 | 72*
O=C(CSc1ccc2ccccc2n1)N1CCC(c2noc3ccc(F)cc23)CC1 | -5 | 8 | 3 | 31 | -10 | 55*
Cc1ccc(C(C)C)c2c1C(c1ccc3c(c1)OCO3)CC(=O)O2 (stereo not drawn) | x | 47* | 15 | 45 | -16 | 7
CC(=O)Nc1cc(-c2ccc(CO)cc2)cn2c(-c3ccc(F)c(Cl)c3)cnc12 | x | 5 | x | 54* | x | x
CN1C(=O)/C(=C/c2ccccc2F)Sc2ccc(C(=O)N3CCCC3)cc21 | -6 | 4 | -28 | -71 | -31 | -2
COc1ccc(/C=C/C(=O)c2cc(Br)ccc2O)cc1OC | 2 | 8 | -30 | 5 | -21 | -1
CCCn1cnc2c(=O)oc3ccccc3c21 | -12 | 4 | 3 | 17 | 11 | 31
Cc1ccc(S(=O)(=O)NCCOc2nc(N(C)C)nc(N3CCOCC3)n2)cc1 | -9 | 9 | -1 | 6 | -23 | 48*
SMILES | GPR7 antagonist | TAAR1 agonist | OX1R antag-1 | TAAR1 antagonist | CHO parental Ca | OX1R antag-2
Cc1cc(=O)n2[nH]c(-c3ccc(C(C)(C)C)cc3)cc2n1 | 25*! | 4 | -10 | 24 | -7 | 13
O=C(Cc1ccc(Br)cc1)Nc1ccc(Cl)cc1 | -22 | 3 | -19 | 28 | 1 | 41
COc1cccc(/C=N/Nc2snc(SC)c2C#N)c1 | -4 | 42* | 4 | 18 | -7 | 67*
Cc1ccc(CNc2ncnc3cc(Cl)ccc23)cc1 | 9 | 0 | -16 | 16 | 35* | 31
CCc1ccc2[nH]c3nc(N/N=C/c4ccc(O)cc4O)nnc3c2c1 | -18 | 3 | -2 | 17 | -13 | 74*
CCCn1c(CNc2ccc(Br)cc2)nc2ccccc21 | 6 | -1 | -9 | -10 | 34* | 11
COC(=O)C1=C(C)N(Cc2ccccc2)C(=NCCc2cccnc2)N[C@H]1c1ccc(Br)cc1 | x | x | 13 | x | 19 | -2
Cc1ccc(C(C)C)c(OCCn2c(=O)oc3ccccc32)c1 | -8 | 13 | -1 | 72* | 6 | 23
Cc1ccc(C2=CSC3=NCCN23)cc1 | x | -1 | -2 | -2 | 0 | 4
O=C(/C=C/c1ccccc1)NC(=S)Nc1ccc(N2CCOCC2)cc1 | 7 | 6 | -16 | 54* | -21 | 25
O=C(CN1CCN(S(=O)(=O)N2CCCCC2)CC1)Nc1cc(Cl)cc(Cl)c1 | 9 | -3 | -30 | 13 | -23 | 2
Cc1cc2c(c(C)c1Cl)C(c1ccc3c(c1)OCO3)CC(=O)O2 (stereo not drawn) | x | 6 | 6 | 38 | 9 | 14
COc1cc(NC(=S)NCCC(c2ccccc2)c2ccccc2)c(OC)cc1Cl | -10 | 1 | 3 | 10 | -13 | 58*
O=C(NN=Cc1ccc([N+](=O)[O-])cc1)c1ccncc1 | x | 0 | x | -14 | x | x
CC1(c2ccccc2Cl)NC(=O)N(CC(=O)Nc2ccccc2OC(F)F)C1=O (stereo not drawn) | -7 | 5 | -23 | 0 | -17 | 43*
Cc1ccc(NC(=O)C(C)Sc2n[nH]c(CNc3ccccc3)n2)cc1 (stereo not drawn) | -5 | -1 | -41 | -5 | -21 | 15
O=[N+]([O-])c1ccc(Sc2nc3ccccc3o2)c([N+](=O)[O-])c1 | 9 | 6 | 8 | 16 | 15 | 37*
c1ccc2c(c1)ncn2CCCOc1ccc2c(c1)CCC2 | -3 | 14 | -16 | 17 | 15 | 21
Cc1cc(NC(=O)Cc2c(C)[nH]c3ccccc23)ccc1Oc1cccnc1 | x | 7 | x | 6 | x | x
CC(c1ccco1)N(C(=O)c1ccccc1NS(=O)(=O)c1cc([N+](=O)[O-])ccc1Cl)c1ccccn1 (stereo not drawn) | -5 | 7 | -15 | 32 | -16 | 72*
CCOc1ncccc1C(=O)Nc1ccc(C)cn1 | -14 | 0 | x | -18 | x | x

Screening results: PubChem BioAssay, The Scripps Research Institute Molecular Screening Center
